Laboratory results from ChEMBL document CHEMBL1122406, “Bis(bioreductive) alkylating agents: synthesis and biological activity in a nude mouse human carcinoma model” (1983).

Legend:
[1] = tested on: EBV-positive nasopharyngeal cell line; experiment: Percent colony reduction in cell growth in EBV-positive nasopharyngeal cell lines (D98/HR1) after administration of 3.0 ug/mL dose; format: functional, human gammaherpesvirus 4
In short: (§1)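 D98/HR1 cells from 3-4-day monolayer cultures, suspended at 4.0×10^5/mL and exposed to drug for 1 h at 37 °C. Quinones dissolved in dichloromethane, diluted in 95% ethanol, then in warm McCoy's 5A. Cells washed twice, plated in agar over an agar base at 6.7×10^4 cells/plate. Colony survival expressed relative to control, as percent reduction.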

[2] = tested on: EBV-positive nasopharyngeal cell line; experiment: EBV-positive nasopharyngeal cells (D98/HR1) survived at concentration of 3.0 ug/mL of compound; format: functional, human gammaherpesvirus 4
In short: (§2)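 Modified clonogenic assay in D98/HR1 cells from 3-4-day-old monolayer cultures. Drug diluted into warm McCoy's 5A medium; quinones first dissolved in dichloromethane, then diluted in 95% ethanol. Cells at 4.0 × 10^5/mL exposed for 1 h at 37 °C, washed twice, then plated in 0.3% agar CMRL 1066 medium over a 0.5% agar base, 6.7 × 10^4 cells/plate. Survival is expressed relative to control.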

[3] = tested on: EBV-positive nasopharyngeal cell line; experiment: EBV-positive nasopharyngeal colony count obtained from the examination of uniform plate surface areas after a dose of 1.34 ug/mL from Experiment B; format: functional, human gammaherpesvirus 4; in short: as §2
[4] = tested on: EBV-positive nasopharyngeal cell line; experiment: EBV-positive nasopharyngeal colony count obtained from the examination of uniform plate surface areas after a dose of 2.68 ug/mL from Experiment B in mice; format: functional, human gammaherpesvirus 4
[5] = tested on: EBV-positive nasopharyngeal cell line; experiment: EBV-positive nasopharyngeal colony count obtained from the examination of uniform plate surface areas after a dose of 0.67 ug/mL from Experiment B; format: functional, human gammaherpesvirus 4; in short: as §2
[6] = tested on: EBV-positive nasopharyngeal cell line; experiment: EBV-positive nasopharyngeal colony count obtained from the examination of uniform plate surface areas after a dose of 0.067 ug/mL from Experiment B; format: functional, human gammaherpesvirus 4; in short: as §2
Mus musculus [7] = experiment: Base line measurement at a sample size of 4 after first week of 20 mg/kg dose administration in mice; format: functional
In short: (§3)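 Nude mice pretreated with 0.5 mL rabbit anti-mouse thymocyte serum s.c., inoculated s.c. 7 days later with 1×10^7 D98/HR1 cells in PBS, and given a second serum dose two weeks later. Dosing started at tumors ~2-3 mm diameter, daily for 14 days, then 2 weeks off. Dose per kg from daily individual weights; Klucel vehicle. Group mean tumor volume (mm3) adjusted by analysis of covariance for base line.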

Mus musculus [8] = experiment: Base line measurement at a sample size of 4 after fourth week of 20 mg/kg dose administration in mice; format: functional; in short: as §3
Mus musculus [9] = experiment: Base line measurement at a sample size of 4 after second week of 20 mg/kg dose administration in mice; format: functional; in short: as §3
Mus musculus [10] = experiment: Base line measurement at a sample size of 5 after first week of 5 mg/kg dose administration in mice; format: functional; in short: as §3
Mus musculus [11] = experiment: Base line measurement at a sample size of 5 after fourth week of 5 mg/kg dose administration in mice; format: functional; in short: as §3
Mus musculus [12] = experiment: Base line measurement at a sample size of 5 after second week of 5 mg/kg dose administration in mice; format: functional; in short: as §3
[13] = tested on: EBV-positive nasopharyngeal cell line; experiment: Percent colony reduction in cell growth in EBV-positive nasopharyngeal cell lines after in vitro exposure at 1.34 ug/mL
[14] = tested on: EBV-positive nasopharyngeal cell line; experiment: Percent colony reduction in cell growth in EBV-positive nasopharyngeal cell lines after administration of 0.067 ug/mL dose
[15] = tested on: EBV-positive nasopharyngeal cell line; experiment: EBV-positive nasopharyngeal colony count obtained from the examination of uniform plate surface areas after a dose of 1.34 ug/mL; format: functional, human gammaherpesvirus 4; in short: as §2
[16] = tested on: EBV-positive nasopharyngeal cell line; experiment: EBV-positive nasopharyngeal colony count obtained from the examination of uniform plate surface areas after a dose of 2.68 ug/mL; format: functional, human gammaherpesvirus 4; in short: as §2
[17] = tested on: EBV-positive nasopharyngeal cell line; experiment: EBV-positive nasopharyngeal colony count obtained from the examination of uniform plate surface areas after a dose of 0.67 ug/mL; format: functional, human gammaherpesvirus 4; in short: as §2
[18] = tested on: EBV-positive nasopharyngeal cell line; experiment: Percent colony reduction in cell growth in EBV-positive nasopharyngeal cell lines after administration of 1.34 ug/mL dose; format: functional, human gammaherpesvirus 4; in short: as §1
[19] = tested on: EBV-positive nasopharyngeal cell line; experiment: Percent colony reduction in cell growth in EBV-positive nasopharyngeal cell lines after administration of 6.28 ug/mL dose; format: functional, human gammaherpesvirus 4; conditions: in the assay text read “2.68 ug/mL” for “6.28 ug/mL”; in short: as §1
[20] = tested on: EBV-positive nasopharyngeal cell line; experiment: EBV-positive nasopharyngeal colony count obtained from the examination of uniform plate surface areas after a dose of 0.2 ug/mL; format: functional, human gammaherpesvirus 4; in short: as §2
[21] = tested on: EBV-positive nasopharyngeal cell line; experiment: Percent colony reduction in cell growth in EBV-positive nasopharyngeal cell lines after administration of 0.2 ug/mL dose; format: functional, human gammaherpesvirus 4; in short: as §1
[22] = tested on: EBV-positive nasopharyngeal cell line; experiment: Percent colony reduction in cell growth in EBV-positive nasopharyngeal cell lines after administration of 0.67 ug/mL dose; format: functional, human gammaherpesvirus 4; in short: as §1
Mus musculus [23] = experiment: Base line measurement at a sample size of 3 after first week of 20 mg/kg dose administration; format: functional; in short: as §3
Mus musculus [24] = experiment: Base line measurement at a sample size of 3 after fourth week of 20 mg/kg dose administration; format: functional; in short: as §3
Mus musculus [25] = experiment: Base line measurement at a sample size of 3 after second week of 20 mg/kg dose administration; format: functional; in short: as §3
Mus musculus [26] = experiment: Base line measurement at a sample size of 5 after first week of 5 mg/kg dose administration; format: functional; in short: as §3
Mus musculus [27] = experiment: Base line measurement at a sample size of 5 after fourth week of 5 mg/kg dose administration; format: functional; in short: as §3
Mus musculus [28] = experiment: Base line measurement at a sample size of 5 after second week of 5 mg/kg dose administration; format: functional; in short: as §3
[29] = tested on: EBV-positive nasopharyngeal cell line; experiment: EBV-positive nasopharyngeal colony count obtained from the examination of uniform plate surface areas after a dose of 10 ug/mL; format: functional, cell-based; conditions: human gammaherpesvirus 4; in short: as §2
[30] = tested on: EBV-positive nasopharyngeal cell line; experiment: Percent colony reduction in cell growth in EBV-positive nasopharyngeal cell lines after administration of 10 ug/mL dose; format: functional, cell-based; conditions: human gammaherpesvirus 4; in short: as §1
[31] = tested on: EBV-positive nasopharyngeal cell line; experiment: EBV-positive nasopharyngeal colony count obtained from the examination of uniform plate surface areas after a dose of 6.0 ug/mL; format: functional, human gammaherpesvirus 4; in short: as §2
[32] = tested on: EBV-positive nasopharyngeal cell line; experiment: Percent colony reduction in cell growth in EBV-positive nasopharyngeal cell lines after administration of 6.0 ug/mL dose; format: functional, human gammaherpesvirus 4; in short: as §1
[33] = tested on: EBV-positive nasopharyngeal cell line; experiment: EBV-positive nasopharyngeal colony count obtained from the examination of uniform plate surface areas after a dose of 0.4 ug/mL from experiment B; format: functional, human gammaherpesvirus 4; in short: as §2
[34] = tested on: EBV-positive nasopharyngeal cell line; experiment: EBV-positive nasopharyngeal colony count obtained from the examination of uniform plate surface areas after a dose of 0.004 ug/mL from experiment B; format: functional, human gammaherpesvirus 4; in short: as §2
[35] = tested on: EBV-positive nasopharyngeal cell line; experiment: EBV-positive nasopharyngeal colony count obtained from the examination of uniform plate surface areas after a dose of 0.04 ug/mL from experiment A; format: functional, human gammaherpesvirus 4; in short: as §2
[36] = tested on: EBV-positive nasopharyngeal cell line; experiment: EBV-positive nasopharyngeal colony count obtained from the examination of uniform plate surface areas after a dose of 0.04 ug/mL from experiment B; format: functional, human gammaherpesvirus 4; in short: as §2
[37] = tested on: EBV-positive nasopharyngeal cell line; experiment: Percent colony reduction in cell growth in EBV-positive nasopharyngeal cell lines after administration of 0.004 ug/mL dose from experiment B; format: functional, human gammaherpesvirus 4; in short: as §1
[38] = tested on: EBV-positive nasopharyngeal cell line; experiment: Percent colony reduction in cell growth in EBV-positive nasopharyngeal cell lines after administration of 0.04 ug/mL dose from experiment A; format: functional, human gammaherpesvirus 4; in short: as §1
[39] = tested on: EBV-positive nasopharyngeal cell line; experiment: Percent colony reduction in cell growth in EBV-positive nasopharyngeal cell lines after administration of 0.04 ug/mL dose from experiment B; format: functional, human gammaherpesvirus 4; in short: as §1
[40] = tested on: EBV-positive nasopharyngeal cell line; experiment: Percent colony reduction in cell growth in EBV-positive nasopharyngeal cell lines after administration of 0.4 ug/mL dose from experiment B; format: functional, human gammaherpesvirus 4; in short: as §1
[41] = tested on: EBV-positive nasopharyngeal cell line; experiment: EBV-positive nasopharyngeal colony count obtained from the examination of uniform plate surface areas after a dose of 0.1 ug/mL; format: functional, human gammaherpesvirus 4; in short: as §2
[42] = tested on: EBV-positive nasopharyngeal cell line; experiment: Percent colony reduction in cell growth in EBV-positive nasopharyngeal cell lines (D98/HR1) after administration of 0.3 ug/mL dose; format: functional, human gammaherpesvirus 4; in short: as §1
[43] = tested on: EBV-positive nasopharyngeal cell line; experiment: Percent colony reduction in cell growth in EBV-positive nasopharyngeal cell lines (D98/HR1) after administration of 100 ug/mL dose; format: functional, human gammaherpesvirus 4; in short: as §1
[44] = tested on: EBV-positive nasopharyngeal cell line; experiment: EBV-positive nasopharyngeal cells (D98/HR1) survived at concentration of 0.3 ug/mL of compound; format: functional, human gammaherpesvirus 4; in short: as §2
[45] = tested on: EBV-positive nasopharyngeal cell line; experiment: EBV-positive nasopharyngeal cells (D98/HR1) survived at concentration of 100 ug/mL of compound; format: functional, human gammaherpesvirus 4; in short: as §2

COc1cc([C@@H]2c3cc4c(cc3[C@@H](O[C@@H]3O[C@@H]5CO[C@@H](C)O[C@H]5[C@H](O)[C@H]3O)[C@H]3COC(=O)[C@H]23)OCO4)cc(OC)c1O [ETOPOSIDE]
Reduction [1]: 70%
Survival [2]: 0.3

CC(=O)OCC1=CC(=O)C=C(CCC2=CC(=O)C=C(COC(C)=O)C2=O)C1=O
Survival [3]: 1.19
Survival [4]: 1.35
Survival [5]: 1.34
Survival [6]: 0.7
Baseline (Mus musculus [7]): 34.53
Baseline (Mus musculus [8]): 360.23
Baseline (Mus musculus [9]): 94.83
Baseline (Mus musculus [10]): 69.66
Baseline (Mus musculus [11]): 358.79
Baseline (Mus musculus [12]): 162.76
Reduction [13]: -19%
Reduction [14]: 30%

O=C1C=C(CBr)C(=O)C(CCC2=CC(=O)C=C(CBr)C2=O)=C1
Survival [15]: 0.77
Survival [16]: 0.91
Survival [17]: 0.81
Reduction [18]: 23%
Reduction [19]: 9%
Survival [20]: 1
Reduction [21]: 0%
Reduction [22]: 19%
Baseline (Mus musculus [23]): 12.54
Baseline (Mus musculus [24]): 29.69
Baseline (Mus musculus [25]): 17.52
Baseline (Mus musculus [26]): 22.32
Baseline (Mus musculus [27]): 137.03
Baseline (Mus musculus [28]): 43.2

CISPLATIN
Survival [29]: 0.03
Reduction [30]: 97%
Survival ([20]; human gammaherpesvirus 4): 0.4
Reduction ([21]; human gammaherpesvirus 4): 60%

CC[C@]1(O)C[C@@H]2CN(CCc3c([nH]c4ccccc34)[C@@](C(=O)OC)(c3cc4c(cc3OC)N(C)[C@H]3[C@@](O)(C(=O)OC)[C@H](OC(C)=O)[C@]5(CC)C=CCN6CC[C@]43[C@@H]65)C2)C1 [VINBLASTINE]
Survival [31]: <0.01
Reduction [32]: >99%

COc1cccc2c1C(=O)c1c(O)c3c(c(O)c1C2=O)C[C@@](O)(C(=O)CO)C[C@@H]3O[C@H]1C[C@H](N)[C@H](O)[C@H](C)O1 [DOXORUBICIN]
Survival [33]: <0.1
Survival [34]: 0.69
Survival [35]: 0.37
Survival [36]: 0.18
Reduction [37]: 31%
Reduction [38]: 63%
Reduction [39]: 82%
Reduction [40]: >99%

O=C1c2c(O)ccc(O)c2C(=O)c2c(NCCNCCO)ccc(NCCNCCO)c21 [MITOXANTRONE]
Survival [41]: 0.33

CN(Cc1cnc2nc(N)nc(N)c2n1)c1ccc(C(=O)N[C@@H](CCC(=O)O)C(=O)O)cc1 [METHOTREXATE]
Reduction [42]: 60%
Reduction [43]: >99%
Survival [44]: 0.4
Survival [45]: <0.01
